# From PubChem
# A selection: hits, their analogues and other compounds. The true share with any hit is near 1.6%.
# SR-BI uptake up – enhances SR-BI lipid uptake from DiI-HDL; actives 0.096% (n = 320,000); CHO ldlA[mSR-BI] cells, DiI-HDL uptake fluorescence, 3 h; 100 = double the neutral-control signal; activation, % at 12.5 µM;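 active means mean replicate activation of at least 60% and every replicate at or above 60%; inconclusive means mean or all-replicate condition met, but not both; inactive means mean below 60% and not all replicates reaching 60%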;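 further: 0% = median plate neutral-control signal and 100% = twice that signal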
#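 Test system: SR-BI-overexpressing, LDLR-lacking CHO cells. Measured by: DiI fluorescence, bottom read. Medium: Ham's F12 with 0.5% BSA, HEPES 25 mM, pH 7.4. Timing: 3 h uptake period with compound, 37 °C.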
# SR-BI DiI inh – inhibitors of mouse SR-BI mediated HDL lipid uptake; ldlA[mSR-BI] CHO cells, DiI-HDL uptake fluorescence, 3 h; inhibition, % at 12.5 µM; actives 0.96% (n = 320,000); AID 488896;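 active means mean replicate inhibition of at least 70% and a set share of replicates each scoring 70 or more; inconclusive means meets just one of the two criteria; inactive means fails both criteria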;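 further: 0% = median of neutral control wells and 100% = median of positive control wells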
# Target sequence (Q61009 whole entry, looked up): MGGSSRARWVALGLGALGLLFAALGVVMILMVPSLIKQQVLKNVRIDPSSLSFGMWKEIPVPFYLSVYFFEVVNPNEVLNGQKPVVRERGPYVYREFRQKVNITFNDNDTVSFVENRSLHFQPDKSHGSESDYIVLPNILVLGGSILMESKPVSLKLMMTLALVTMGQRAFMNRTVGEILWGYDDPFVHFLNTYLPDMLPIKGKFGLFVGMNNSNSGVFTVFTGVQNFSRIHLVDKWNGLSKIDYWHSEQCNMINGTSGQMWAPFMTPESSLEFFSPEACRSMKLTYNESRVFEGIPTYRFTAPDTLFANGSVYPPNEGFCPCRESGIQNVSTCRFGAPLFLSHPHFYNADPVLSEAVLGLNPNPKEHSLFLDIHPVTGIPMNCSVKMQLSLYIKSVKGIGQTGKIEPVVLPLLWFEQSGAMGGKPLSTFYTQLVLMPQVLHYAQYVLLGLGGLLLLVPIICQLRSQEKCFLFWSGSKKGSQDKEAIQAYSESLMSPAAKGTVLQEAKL
# TAG inh – inhibitors of triacylglycerol accumulation; H9c2 cells, Nile Red lipid (TAG) fluorescence; cells loaded with 200 µM oleic acid; inhibition, % at 12.5 µM; actives 0.66% (n = 230,000);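 active means pattern-corrected inhibition of lipid staining of at least 50% with the nuclear-stain viability signal not falling by more than 50%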;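 further: 0% = DMSO wells and 100% = triacsin C control wells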
# Vif imaging – inhibitors of HIV Vif | inhibition, % at 7.49 µM | AID 602346 | actives 0.35% (n = 340,000) | HEK293T cells, Vif self-association by quenched fluorescence, imaging, 24 h; in the data active means inhibition above about 50%, passing the limit was not always enough; inconclusive means no clear call, values can overlap the other calls; inactive means below about 31%
# Bfl-1 A1 inh – inhibitors of the anti-apoptotic protein A1, read as caspase activation. MEF A1-2A-BIM cells, Caspase-Glo 3/7 luminescence, 3 h; percent of clofoctol response, vehicle zero. caspase activation, % (no concentration beside the values). actives 0.066% (n = 330,000);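 active means over half of replicate activation scores above 10%, or exactly half above 10 with the replicate mean above 10; inconclusive means replicate mean below 10 yet half the replicates above 10; inactive means over half of replicates below 10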
# Numbers without * were called inactive; ? = inconclusive; . = no result given; ! = a repeat was not active.
SMILES,SR-BI uptake up,SR-BI DiI inh,TAG inh,Vif imaging,Bfl-1 A1 inh
CC(C)c1nc(SCC(=O)NCC2CCCO2)c2c(=O)n(C)c(=O)n(C)c2n1 (configuration not stated),9.1,-9.1,10.6,0.4,0.4
CC(=O)Nc1ccc(-c2ccnc3c2CC(C(=O)NCCc2ccccc2)O3)cc1 (configuration not stated),.,.,0.1,-4.3,.
CCOC(=O)Nc1cc(C(=O)OCC)c(C)nc1C,10.2,-10.2,12.0,4.7,0.2
O=C(NNC(=S)NC1CCCCC1)c1ccccc1O,-117.7,117.7*,-4.9,-13.5,-0.5
O=C(OCC(=O)c1ccc[nH]1)c1ccc(F)c(S(=O)(=O)N2CCOCC2)c1,-13.9,13.9,5.5,-1.9,0.0
CCc1ccc(CNC(=O)c2nn(C)c3c2CS(=O)(=O)c2ccccc2-3)cc1,-13.5,13.5,.,27.1,1.0
CCOc1ccc(-c2csc(NC(=O)c3cccc(N4C(=O)CCC4=O)c3)n2)cc1,-90.4,90.4*,-3.9,-7.2,0.1
COc1cc(OC)c(C=CC(=O)c2ccccc2O)c(OC)c1,-72.6,72.6*,-1.2,-6.7,.
O=C(COC(=O)c1cc(S(=O)(=O)N2CCCCC2)ccc1Cl)NC1CCCCC1,.,.,-9.8,8.0,.
COC(=O)c1cc2cc(Cl)ccc2nc1SC,-60.2,60.2,-13.5,2.9,0.0
CCN(C(=O)COC(=O)c1ccccc1NCc1ccco1)c1c(N)n(Cc2ccccc2)c(=O)[nH]c1=O,-72.9,72.9*,-4.6,-3.2,.
O=C(O)CC1(CC(=O)Nc2ccc3c(c2)C(=O)OC3)CCCCC1,.,.,3.0,3.6,?
Cc1ccc(S(=O)(=O)/C(C#N)=C/c2c(N3CC(C)OC(C)C3)nc3ccccn3c2=O)cc1 (configuration not stated),20.6,-20.6,-11.6,67.3*,0.0
CCC(C)C(=O)Nn1c(C2CC2)nc2cc(OC)c(OC)cc2c1=O (configuration not stated),2.2,-2.2,-5.8,125.2*,0.6
O=C(Nc1ccc(F)cc1)OCCOc1ccc(Br)cc1,13.5,-13.5,.,-2.1,1.9
Cc1cc(=O)n2nc(N3CCC(C(=O)NCCc4ccc(Cl)cc4)CC3)sc2n1,-43.2,43.2,.,11.0,1.6
O=C(O)c1cc([N+](=O)[O-])cc2ccccc12,89.8*,-89.8,0.7,8.7,.
CC1CCN(Cc2c(C(=O)N/N=C/c3cc(Br)ccc3O)nnn2-c2nonc2N)CC1,-102.6,102.7*,.,52.5*,0.0
CCOC(=O)c1c(-c2ccc(OC)cc2)csc1NC(=O)COc1ccc2c(C)cc(=O)oc2c1,-73.5,73.5*,.,19.6,-0.4
COc1ccc(/C(C)=N/NC(=O)c2cccc(S(=O)(=O)N3CCCC3)c2)c(O)c1,-102.6,102.6*,16.7,-0.3,1.1
COCCCN(CC(=O)Nc1ccc(N2CCOCC2)cc1)S(=O)(=O)c1ccccc1,9.8,-9.8,-3.9,2.4,-0.3
Cc1ccc(S(=O)(=O)/C(C#N)=C/c2c(N3CCCCC3)nc3ccccn3c2=O)cc1,.,.,-10.7,-2.0,0.3
CC(=O)Nc1nc(C)c(-c2csc(Nc3ccc(O)cc3)n2)s1,-58.8,58.8,.,60.8*,-0.9
Cc1ccc(CS/C(Nc2ccccc2C)=C(\C#N)C(N)=O)c(C)c1,6.1,-6.1,.,.,0.5
O=C(Nc1ccc(Oc2cccnc2)cc1)C1CCCCN1Cc1ccc(CO)o1 (configuration not stated),-2.8,2.8,9.5,1.7,0.1
SMILES,SR-BI uptake up,SR-BI DiI inh,TAG inh,Vif imaging,Bfl-1 A1 inh
Cc1cc(C)cc(NC(=O)/C=C/c2ccc([N+](=O)[O-])s2)c1,-33.5,33.5,.,96.5*,-0.5
Cc1ccc(C(=O)c2cc([N+](=O)[O-])ccc2N2CCCCC2)c(C)c1,-74.9,74.9*,.,2.7,2.4
NC(=S)N/N=C/c1ncc(C(F)(F)F)cc1Cl,-73.2,73.2*,74.2,5.2,0.1
CN(C)c1ccc(C=C(C#N)C(=O)c2ccccc2)cc1Br,.,.,.,-0.6,.
N#CCCN(C(=O)COC(=O)c1ccc(S(=O)(=O)N2CCOCC2)cc1)c1ccccc1,21.9,-21.9,12.9,-5.7,0.0
CCc1c(C(=O)N2CCCN(C)CC2)csc1C,.,-28.8,.,5.7,0.3
CC(=O)c1c(C)[nH]c(C(=O)Nc2ccc(Cl)c(S(=O)(=O)N3CCOCC3)c2)c1C,-79.4,79.4*,.,-0.2,-0.1
O=C(NCCCN1CCCCC1)c1ccc(CS(=O)c2ccc(F)cc2)o1 (configuration not stated),17.9,-17.9,.,-4.7,1.0
CCCC1SCC(C)(C)NC1=O (configuration not stated),17.7,-17.7,-0.8,7.6,.
CCN=c1scc(-c2ccc3c(c2)NC(=O)CO3)n1N=C1CCCC1,-38.1,38.1,-19.2,53.8*!,0.2
O=C(N/N=C/c1cccc(OC(=O)c2cccc(Br)c2)c1)c1ccncc1,-13.7,13.7,-5.6,11.4,1.2
CCOc1ccc(OCc2ccc(C(=O)NN=Cc3ccc[nH]3)cc2)cc1,-70.0,?,60.3*,-6.8,9.7*
Cn1c(CNC(=O)c2ccco2)nnc1SCC(=O)Nc1ccccc1Cl,0.5,-0.5,-6.4,-13.8,-0.4
COc1ccc(NC(=O)c2[nH]c(C)c(C(C)=O)c2C)cc1S(=O)(=O)N1CCOCC1,-64.2,64.2,.,-4.8,-0.1
COc1cc(C(=O)Nc2nccs2)ccc1OCc1c(C)noc1C,-75.8,75.8*,.,-7.1,0.6
O=C(O)C1CCN(C(=O)CSc2nnc3ccccn23)CC1,1.4,-1.4,-9.1,-2.3,1.8
CCN(CC)C(=O)Cn1cc(C(=O)C(=O)NCCCN2CCOCC2)c2ccccc21,.,-20.6,.,-2.3,-0.3
COc1ccc(/C=C(/NC(=O)/C=C/c2ccccc2)C(=O)NCCCCCC(=O)O)cc1,10.9,-10.9,-2.2,9.5,0.9
Cn1cccc1C(=O)NC(=O)COC(=O)c1cc(S(=O)(=O)N2CCCCC2)ccc1Cl,-81.1,81.1*,.,-2.3,0.2
COc1ccc(-c2cc(C(F)(F)F)nc(S(=O)(=O)CCCC(=O)Nc3cc(C)on3)n2)cc1OC,8.1,-8.1,94.9,88.6*,.
CN(C(=O)c1cccc(NC(=O)Cc2ccc(NC(=O)C3CCCN(C(=O)C4CCC4)C3)cc2)c1)C1CCCCC1 (configuration not stated),-87.7,87.7*,0.9,-8.1,.
CC1CCN(c2ccc3c(c2)S(=O)(=O)c2cccc(C(=O)NC4CCCCC4)c2C3=O)CC1,4.0,-4.0,32.8,50.7*,1.1
COc1ccccc1Nc1ccc(NC(=O)c2cccc([N+](=O)[O-])c2C)cc1,-83.5,83.5*,.,-6.5,0.5
Cc1noc(C)c1COC(=O)C1CCN(S(=O)(=O)c2ccc(F)cc2)CC1,-11.7,11.7,-11.5,-2.0,-0.3
COc1cc(/C=N/NC(=O)c2ccccc2O)ccc1OCC(=O)Nc1ccccc1,-17.2,17.2,-8.2,1.6,-0.4
